Measured values as given in the array DNA melting data of Ke et al. (doi:10.1101/2024.01.08.574731).

What was measured:
[1] = folding enthalpy; higher = less favourable; fluorescence melt of hairpins on a sequencing array, two-state fit; conditions: sodium 0.088 M
Summary of the method: (§1)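 Bootstrapped two-state fits yielded melting temperature and folding enthalpy for library hairpins. Cy3 fluorescence, with annealed Cy3 and quencher oligos, was imaged on a sequenced MiSeq flow cell in 50 mM Na-HEPES pH 8.0, 25 mM NaCl in 2.5 °C steps up to 60 °C, and normalised to pre-quench Cy3 and to control constructs. Four replicates were combined by inverse variance, and fitted temperatures were raised by 9.35 °C to match UV melts.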

[2] = melting temperature; fluorescence melt of hairpins on a sequencing array, two-state fit, raised by 9.35 °C to match UV melts; conditions: sodium 0.088 M
Summary of the method: as §1

| Sequence | folding enthalpy [1] [kcal/mol] | Tm [2] [°C] |
| --- | --- | --- |
| GTCCGACGAAAGTCCGAC (((.(((....))).))) | -27.5 | 44 |
| GTCCGACGAAAGTCGAC (((.(((....)))))) | -13.2 | 44.7 |
| GTCCGACGAAAGTCTGAC (((.(((....))).))) | -27.1 | 49.1 |
| GTCCGCCGAAAGGCAGAC (((.(((....))).))) | -21.7 | 54.2 |
| GTCCGCGAAAGCGGAGAC ((((((....)))..))) | -7 | 56.8 |
| GTCCGCGAAAGCGGTGAC ((((((....)))..))) | -8.67 | 41 |
| GTCCGCGAAAGCGTAGAC ((((((....)))..))) | -16.7 | 43 |
| GTCCGCGAAAGCGTGGAC ((((((....)))..))) | -16.9 | 54.8 |
| GTCCGCGGAAACGTGGAC ((((.((....)).)))) | -43.5 | 62 |
| GTCCGTCCGAAAGGAGAC (((..(((....)))))) | -11.8 | 29.1 |
| GTCCGTGCGAAAGCAGAC (((..(((....)))))) | -13.8 | 32.4 |
| GTCCGTGGAAACATGGAC ((((.((....)).)))) | -36.9 | 53.6 |
| GTCCGTGGAAACATGGGC (.((.((....)).)).) | -24.9 | 44.9 |
| GTCCGTGGAAACGCGGAC (((((.(....).))))) | -39.8 | 62.2 |
| GTCCTAACGAAAGTTGAC (((..(((....)))))) | -10.9 | 26.6 |
| GTCCTACCGAAAGGTGAC (((..(((....)))))) | -11.1 | 32.5 |
| GTCCTAGGAAACTAGGAC (((((((....))))))) | -51 | 57.2 |
| GTCCTCCGAAAGGACGAC (((.(((....))).))) | -26.1 | 49.7 |
| GTCCTCGAAAGAGACGAC ((((((....)))..))) | -20 | 42 |
| GTCCTCGAAAGAGATGAC ((((((....)))..))) | -16.2 | 33.4 |
| GTCCTCGAAAGAGCGAC ((((((....))).))) | -21.4 | 45.4 |
| GTCCTCGAAAGAGTAGAC ((((((....)))..))) | -19.8 | 35.9 |
| GTCCTCTCGAAAGAGGAC (((..(((....)))))) | -36.2 | 58.5 |

| Sequence | folding enthalpy [1] [kcal/mol] | Tm [2] [°C] |
| --- | --- | --- |
| GTCCTGCCGAAAGGCGAC (((..(((....)))))) | -9.38 | 33.2 |
| GTCCTGGAAACAGGAC ((((((....)))))) | -38.6 | 63 |
| GTCCTGGGAAACCAAGAC (((.(((....))).))) | -22.4 | 34.5 |
| GTCCTGGGAAACTGGGAC ((((..(....)..)))) | -26.5 | 44.8 |
| GTCCTTGGAAACAAGGAC (((((((....))))))) | -38.8 | 59.8 |
| GTCCTTGGAAACAAGGGC (.(((((....))))).) | -36.7 | 52.3 |
| GTCCTTGGAAACAGGGAC ((((.((....)).)))) | -33 | 46.4 |
| GTCCTTGGAAACGAGGAC (((((.(....).))))) | -40.8 | 50.7 |
| GTCGAACGAAAGTTGAC (((.(((....)))))) | -23.4 | 46.3 |
| GTCGAACGAAAGTTTGAC (((.(((....))).))) | -42.2 | 54.5 |
| GTCGAAGAAATTCGAC ((((((....)))))) | -35.6 | 56.2 |
| GTCGAAGCGAAAGCTGAC (((..(((....)))))) | -14.8 | 46.5 |
| GTCGAAGGAAACTTTGGC (.(.(((....))).).) | -22.4 | 29.9 |
| GTCGACACGAAAGTGGAC (((..(((....)))))) | -13.9 | 41.2 |
| GTCGACGAAAGTCGGAC ((((((....))).))) | -14.3 | 58.1 |
| GTCGACGCGAAAGCGGAC (((..(((....)))))) | -12.8 | 45.4 |
| GTCGACGGAAACGTCAAC ((.((((....)))).)) | -15.6 | 43.5 |
| GTCGACGGAAACGTCGGC (.(((((....))))).) | -22.3 | 64.8 |
| GTCGACGGAAACGTTGAC (((.(((....))).))) | -45.5 | 56.3 |
| GTCGACTCGAAAGAGGAC (((..(((....)))))) | -16.9 | 35.6 |
| GTCGATGGAAACATTGAC (((.(((....))).))) | -36.2 | 48.3 |
| GTCGATTCGAAAGAAGAC (((..(((....)))))) | -13 | 29.7 |
| GTCGCACCGAAAGGTGAC (((..(((....)))))) | -8.3 | 35 |

| Sequence | folding enthalpy [1] [kcal/mol] | Tm [2] [°C] |
| --- | --- | --- |
| GTCGCACGAAAGTGAGAC (((.(((....))).))) | -30.6 | 59.5 |
| GTCGCAGGAAACTACGAC ((((.((....)).)))) | -32.1 | 46.3 |
| GTCGCAGGAAACTGCAAC ((.((((....)))).)) | -16.7 | 41.1 |
| GTCGCCACGAAAGTGGAC (((..(((....)))))) | -9.49 | 35.7 |
| GTCGCCCCGAAAGGGGAC (((..(((....)))))) | -9.73 | 40.1 |
| GTCGCCGAAAGGCAAGAC ((((((....)))..))) | -15.4 | 49.8 |
| GTCGCCGAAAGGCAGAC ((((((....))).))) | -17.7 | 61.7 |
| GTCGCCGAAAGGCCTGAC ((((((....)))..))) | -12.4 | 31.8 |
| GTCGCCGAAAGGCGTGAC ((((((....)))..))) | -8.03 | 36.3 |
| GTCGCCGAAAGGCTTGAC ((((((....)))..))) | -12.1 | 39.7 |
| GTCGCCGGAAACGGCAAC ((.((((....)))).)) | -11.2 | 47.1 |
| GTCGCTCGAAAGAGGGAC (((.(((....))).))) | -44.3 | 63.2 |
| GTCGCTGGAAACAGCAAC ((.((((....)))).)) | -15 | 41.7 |
| GTCGCTGGAAACGGTGAC (((.(.(....).).))) | -28.6 | 44.2 |
| GTCGGAACGAAAGTTGAC (((..(((....)))))) | -10.8 | 32.7 |
| GTCGGAGCGAAAGCTGAC (((..(((....)))))) | -22.1 | 44.3 |
| GTCGGAGGAAACTTCGAC ((((.((....)).)))) | -47.7 | 51 |
| GTCGGCGAAAGCCAAGAC ((((((....)))..))) | -15.2 | 49.9 |
| GTCGGCGAAAGCCAGGAC ((((((....)))..))) | -13.7 | 49.9 |
| GTCGGCGAAAGCCCAGAC ((((((....)))..))) | -13.5 | 42.7 |
| GTCGGCGAAAGCCCGAC ((((((....))).))) | -21.9 | 64.7 |
| GTCGGCGAAAGCCCGGAC ((((((....)))..))) | -14.2 | 42.4 |
